# Source: ChEMBL document CHEMBL3244097, “Fluorinated retinoic acids and their analogues. 1. Synthesis and Biological activity of (4-methoxy-2,3,6-trimethylphenyl)nonatetraenoic acid analogues” (J Med Chem, 1979)
# Legend:
# Mus musculus [1] = assay: Toxicity in mouse assessed as hypervitaminosis dose compound treated ip daily monday through friday in first week and monday through thursday in second week measured after 1 day of last injection; format: organism-based; conditions: in vivo, 24 h
# In short: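 Normal mice received retinoid suspended in water containing 0.1% carboxymethylcellulose and 0.01% Triton X-100, given intraperitoneally daily Monday–Friday in week 1 and Monday–Thursday in week 2. Hypervitaminosis, taken as the measure of toxicity, was scored 1 day after the last injection.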
# Mus musculus [2] = assay: Antipapilloma activity against Hart Swiss albino mouse assessed as decrease in chemically-induced papillomas at 10 mg/kg, ip for 5 days/week for 2 weeks; format: functional; parameters: scale not given: the % may be the effect or the level left; conditions: route intraperitoneal
# Mus musculus [3] = assay: Antipapilloma activity against Hart Swiss albino mouse assessed as decrease in chemically-induced papillomas at 5 mg/kg, ip for 5 days/week for 2 weeks; format: functional; parameters: scale not given: the % may be the effect or the level left; conditions: route intraperitoneal
# Mus musculus [4] = assay: Antipapilloma activity against Hart Swiss albino mouse assessed as decrease in chemically-induced papillomas at 40 mg/kg, ip for 5 days/week for 2 weeks; format: functional; parameters: scale not given: the % may be the effect or the level left; conditions: route intraperitoneal
# Mus musculus [5] = assay: Antipapilloma activity against Hart Swiss albino mouse assessed as decrease in chemically-induced papillomas at 20 mg/kg, ip for 5 days/week for 2 weeks; format: functional; parameters: scale not given: the % may be the effect or the level left; conditions: route intraperitoneal
# Mus musculus [6] = assay: Antipapilloma activity against Hart Swiss albino mouse assessed as decrease in chemically-induced papillomas compound treated ip for 5 days/week for 2 weeks; format: functional
# In short: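 At least four doses were used. ED50, the dose giving a 50% decrease in papilloma diameter, was read from a plot of percent decrease versus log dose, fitted by least squares, with a correlation coefficient reported.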
# Mus musculus [7] = assay: Antipapilloma activity against Hart Swiss albino mouse assessed as decrease in chemically-induced papillomas at 1.25 mg/kg, ip for 5 days/week for 2 weeks; format: functional; parameters: scale not given: the % may be the effect or the level left; conditions: route intraperitoneal
# Mus musculus [8] = assay: Antipapilloma activity against Hart Swiss albino mouse assessed as decrease in chemically-induced papillomas at 2.5 mg/kg, ip for 5 days/week for 2 weeks; format: functional; parameters: scale not given: the % may be the effect or the level left; conditions: route intraperitoneal
# Mus musculus [9] = assay: Antipapilloma activity against Hart Swiss albino mouse assessed as decrease in chemically-induced papillomas at 80 mg/kg, ip for 5 days/week for 2 weeks; format: functional; parameters: scale not given: the % may be the effect or the level left; conditions: route intraperitoneal
# Mus musculus [10] = assay: Antipapilloma activity against Hart Swiss albino mouse assessed as decrease in chemically-induced papillomas at 1000 mg/kg, ip once weekly for 2 weeks; parameters: scale not given: the % may be the effect or the level left; conditions: route intraperitoneal
# Mus musculus [11] = assay: Antipapilloma activity against Hart Swiss albino mouse assessed as decrease in chemically-induced papillomas at 600 mg/kg, ip once weekly for 2 weeks; parameters: scale not given: the % may be the effect or the level left; conditions: route intraperitoneal
SMILES,Activity (Mus musculus [1]) [mg/kg/day],Activity (Mus musculus [2]) [%],Activity (Mus musculus [3]) [%],Activity (Mus musculus [4]) [%],Activity (Mus musculus [5]) [%],ED50 (Mus musculus [6]) [mg/kg/day],Activity (Mus musculus [7]) [%],Activity (Mus musculus [8]) [%],Activity (Mus musculus [9]) [%],Activity (Mus musculus [10]) [%],Activity (Mus musculus [11]) [%]
COC(=O)/C=C(C)/C=C/C(F)=C(C)/C=C/c1c(C)cc(OC)c(C)c1C,50,35,28,79,60,13.8,–,–,–,–,–
COc1cc(C)c(/C=C/C(C)=C/C=C(F)/C(C)=C/C(=O)O)c(C)c1C,25,80,63,–,–,2.7,34,48,–,–,–
CCOC(=O)/C=C(C)/C=C/C=C(C)/C=C/C1=C(C)CCCC1(C)C,50,–,–,36,–,48,–,–,47,85,76
CCOC(=O)/C=C(C)/C(F)=C/C(F)=C(C)/C=C/c1c(C)cc(OC)c(C)c1C,> 200,–,–,–,–,> 80,–,–,33,–,–
CCOC(=O)/C(F)=C(C)/C=C/C=C(C)/C=C/C1=C(C)CCCC1(C)C,100,–,–,–,40,> 20,–,–,–,–,–
CCOC(=O)/C=C(C)/C(F)=C/C=C(C)/C=C/C1=C(C)CCCC1(C)C,100,33,–,67,33,24.3,–,–,83,–,–
COC(=O)/C=C(C)/C=C/C(F)=C(C)/C=C/C1=C(C)CCCC1(C)C,200,–,–,–,–,< 80,–,–,60,–,–
CCOC(=O)/C(F)=C(C)/C=C/C=C(C)/C=C/c1c(C)cc(OC)c(C)c1C,12.5,37,–,–,–,> 10,–,–,–,–,–
CCOC(=O)/C=C(C)/C(F)=C\C=C(C)\C=C\c1c(C)cc(OC)c(C)c1C,200,–,–,–,–,80,–,–,56,–,–
COC(=O)/C=C(C)/C=C/C(F)=C(C)\C=C\c1c(C)cc(OC)c(C)c1C,200,–,–,–,–,> 80,–,–,17,–,–
COC(=O)/C=C(C)/C=C/C=C(C)/C(F)=C/c1c(C)cc(OC)c(C)c1C,> 200,–,–,–,–,> 80,–,–,3,–,–
CCOC(=O)/C=C(C)/C=C/C=C(C)/C=C(\F)c1c(C)cc(OC)c(C)c1C,–,–,–,40,–,> 40,–,–,–,–,–
CCOC(=O)/C=C(C)/C=C/C=C(C)/C=C(/F)c1c(C)cc(OC)c(C)c1C,–,–,–,26,–,> 40,–,–,–,–,–
CCOC(=O)/C(F)=C(C)/C(F)=C/C=C(C)/C=C/c1c(C)cc(OC)c(C)c1C,> 200,–,–,–,–,> 80,–,–,17,–,–
CCOC(=O)/C(F)=C(C)/C=C/C(F)=C(C)/C=C/c1c(C)cc(OC)c(C)c1C,> 200,–,–,–,–,> 80,–,–,35,–,–
CCOC(=O)\C=C(/C=C/C=C(C)/C=C/c1c(C)cc(OC)c(C)c1C)C(F)(F)F,> 200,–,–,–,–,> 80,–,–,-2,–,–
COC(=O)/C=C(C)/C=C/C=C(\C=C\c1c(C)cc(OC)c(C)c1C)C(F)(F)F,> 200,–,–,–,–,> 80,–,–,25,–,–
COc1cc(C)c(/C=C/C(C)=C(F)/C=C/C(C)=C/C(=O)O)c(C)c1C,50,54,30,–,87,7.1,–,28,–,–,–
CCNC(=O)/C=C(C)/C(F)=C/C=C(C)/C=C/c1c(C)cc(OC)c(C)c1C,50,73,–,–,67,< 10,–,–,–,–,–
CCNC(=O)/C=C(C)/C=C/C(F)=C(C)/C=C/c1c(C)cc(OC)c(C)c1C,200,–,–,–,–,80,–,–,53,–,–
CCOC(=O)/C=C(C)/C(F)=C/C=C(C)/C=C/c1c(C)cc(OC)c(C)c1C,50,76,43,69,62,4,–,–,82,–,–
COC(=O)/C=C(C)/C=C(F)/C=C(C)/C=C/c1c(C)cc(OC)c(C)c1C (mixture of isomers),> 200,–,–,–,–,> 80,–,–,25,–,–
COc1cc(C)c(/C=C/C(C)=C/C=C/C(C)=C/C(=O)O)c(C)c1C [ACITRETIN],100,43,18,90,66,12.5,–,–,–,–,–
CCOC(=O)/C=C(C)/C=C/C=C(C)/C=C/c1c(C)cc(OC)c(C)c1C [ETRETINATE],100,9,–,33,29,80,–,–,47,–,–
CCNC(=O)/C=C(C)/C=C/C=C(C)/C=C/c1c(C)cc(OC)c(C)c1C [MOTRETINIDE],50,23,11,73.8,54,19.2,–,–,–,–,–
